Compound activity from PubChem BioAssay.
Only some compounds are listed: those with a hit (about 2.3% of all), similar ones and a draw of the others.
TRPC4 block: inhibitors of mouse TRPC4 channel. B-score at 10 µM. AID 2247. hit rate 0.39% among 300,000. HEK293 TRPC4beta/mu-opioid, DAMGO-evoked Fluo4 calcium flux; hits give low values;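 active means B-score over 3 SD under the library average, no early fluorescence shift, positive overall ratio signal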
Target sequence (Q9QUQ5 whole entry, looked up): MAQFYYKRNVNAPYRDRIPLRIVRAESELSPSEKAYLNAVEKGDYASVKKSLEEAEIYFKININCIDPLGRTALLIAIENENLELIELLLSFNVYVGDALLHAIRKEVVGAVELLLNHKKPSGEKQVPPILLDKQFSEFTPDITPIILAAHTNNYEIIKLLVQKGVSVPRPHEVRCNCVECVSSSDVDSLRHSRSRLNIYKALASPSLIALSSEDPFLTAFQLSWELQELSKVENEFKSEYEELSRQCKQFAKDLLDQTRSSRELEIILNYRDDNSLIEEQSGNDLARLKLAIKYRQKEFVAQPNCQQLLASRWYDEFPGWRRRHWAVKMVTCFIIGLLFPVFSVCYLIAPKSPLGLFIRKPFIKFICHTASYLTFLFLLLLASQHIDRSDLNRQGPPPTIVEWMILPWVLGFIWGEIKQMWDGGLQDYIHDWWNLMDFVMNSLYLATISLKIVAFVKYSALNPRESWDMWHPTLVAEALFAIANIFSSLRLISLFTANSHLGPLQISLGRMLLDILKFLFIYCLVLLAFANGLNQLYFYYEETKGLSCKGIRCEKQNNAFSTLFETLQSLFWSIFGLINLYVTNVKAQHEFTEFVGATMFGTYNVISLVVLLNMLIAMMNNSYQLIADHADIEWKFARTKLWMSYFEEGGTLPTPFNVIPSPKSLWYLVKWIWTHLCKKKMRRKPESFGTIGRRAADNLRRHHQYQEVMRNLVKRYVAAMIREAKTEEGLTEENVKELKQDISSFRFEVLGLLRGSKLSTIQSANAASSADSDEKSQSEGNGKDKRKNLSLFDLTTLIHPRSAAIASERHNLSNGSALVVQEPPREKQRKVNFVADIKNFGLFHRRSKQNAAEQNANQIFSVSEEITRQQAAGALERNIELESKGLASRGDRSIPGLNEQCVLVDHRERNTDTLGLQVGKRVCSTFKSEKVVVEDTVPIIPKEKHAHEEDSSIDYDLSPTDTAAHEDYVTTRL
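test system = HEK293 cells with stable TRPC4beta plus mu-opioid receptor expression | detection = Fluo4 Ca2+ flux fluorescence | read-out = integrated fluorescence ratio relative to baseline, converted to per-well B score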
TRPC4 agonist: activators of mouse TRPC4 channel; B-score at 10 µM; Q9QUQ5; HEK293 TRPC4beta/mu-opioid, Fluo4 calcium fluorescence; hits give high values; AID 2237; hit rate 0.49% among 310,000;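 active means B-score above 5 SD of library B-scores, and initial fluorescence ratio not above library mean plus 5 SD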;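 further: positive B-score marks a calcium rise read as TRPC4 activation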
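System – HEK293 cells stably co-expressing mouse TRPC4beta and mu-opioid receptor · Signal – Fluo4 calcium-sensitive dye fluorescence, kinetic, 1 Hz baseline · Benchmarks – buffer (low) and maximal DAMGO (high) · Read-out – B score of integrated fluorescence ratio per well · Incubation – dye loading 45 min room temperature, 110 s kinetic read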
TRPC4 potent: TRPC4 (mouse) allosteric potentiation; HEK293 TRPC4beta/mu-opioid, DAMGO EC20, Fluo-4 Ca2+ flux; hits give high values; Q9QUQ5; hit rate 0.42% among 310,000; AID 2227; B-score at 10 µM;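 active means B-score of calcium response area above 5 SD of library B-scores, with initial fluorescence ratio within 5 SD of library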
TRPC6 act: activators of mouse TRPC6 channel; Q61143; HEK293-TRPC6 membrane potential dye fluorescence; hits give high values; B-score at 10 µM; hit rate 0.13% among 310,000;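 active means B-score of the integrated fluorescence ratio above library mean plus 3 SD, and starting fluorescence ratio within library mean plus 5 SD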;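 further: higher score means more depolarization so channel activation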
TRPC6 inhibitor: mouse TRPC6 channel inhibition | Q61143 | HEK293-TRPC6, membrane potential dye, ACh-evoked depolarization; hits give low values | B-score at 10 µM | hit rate 1.1% among 310,000 | AID 2553;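 active means B-score under library mean minus 3 SD, initial fluorescence not abnormally high, positive integrated signal ratio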;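 further: B-score derived from integrated fluorescence ratio over the kinetic read; more negative B-score means stronger inhibition of depolarization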
TRPC4 spec 2: mouse TRPC4 off-target activity of TRPC6 inhibitors, second screen. inhibition, % at 10 µM. shares compounds with TRPC6 inhibitor. hit rate 42% among 920. HEK293 TRPC4/MOR, membrane potential dye fluorescence; channel activated by saturating DAMGO dose. AID 2776;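 active means compounds whose fluorescence signal differed from control wells by over 3 SD, either direction, in both duplicate plates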
TRPC4 spec: tests whether TRPC6 inhibitors also affect mouse TRPC4; HEK293 TRPC4/mu-opioid, membrane potential fluorescence; AID 2777; shares compounds with TRPC6 inhibitor; hit rate 61% among 920; activity change, negative = inhibition, % at 10 µM;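 active means rise or fall in signal beyond 3 SD of buffer-only wells in both replicate plates, either sign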;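 further: integrated kinetic ratio of fluorescence range over baseline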
HEK293 MPD ctr 2-1: second counter-screen for TRPC6 inhibitors: parental HEK293 cells; shares compounds with TRPC6 inhibitor; parental HEK293 membrane potential dye fluorescence; maximal acetylcholine challenge after compound addition; signal change vs control, % at 10 µM; hit rate 31% among 920; AID 2779;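 active means membrane potential signal moving either way by over 3 SD of the maximum-effect control, in both duplicate plates, meaning non-specific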
HEK293 MPD ctr-1: checks TRPC6 inhibitor effects in parental HEK293 cells; shares compounds with TRPC6 inhibitor; parental HEK293 membrane potential dye fluorescence; membrane potential signal change, % at 10 µM; hit rate 60% among 920;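 active means membrane potential signal shifting up or down by more than 3 SD of buffer-only wells, on both duplicate plates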
HEK293 MPD ctr-2: counter-screen for TRPC6 modulators: effect in parental HEK293 cells | shares compounds with TRPC6 inhibitor | membrane potential dye fluorescence | membrane potential signal change, % at 10 µM | hit rate 51% among 2,400 | AID 488924;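 active means membrane potential signal moves up or down beyond 5 SD from buffer-only wells, on both duplicate plates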
HEK293 MPD ctr 2-2: second check of TRPC6 modulator effects in parental HEK293 cells. shares compounds with TRPC6 inhibitor. membrane potential dye fluorescence; after compound, maximal acetylcholine stimulation. hit rate 14% among 2,400. inhibition, % at 10 µM;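 active means membrane potential signal drops by more than 5 SD from the mean control signal, in both duplicate plates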
TRPC4/MOR mod: tests whether TRPC6 modulators also affect mouse TRPC4; shares compounds with TRPC6 inhibitor; HEK293 TRPC4/mu-opioid, membrane potential fluorescence; percent change from control (negative = decrease, positive = increase), % at 10 µM; hit rate 69% among 2,400;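 active means membrane potential signal moved up or down beyond 5 SD of buffer control wells, in both duplicate plates, actives on both sides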
TRPC4/MOR inh 2: second selectivity test of TRPC6 modulators against mouse TRPC4; shares compounds with TRPC6 inhibitor; HEK293 TRPC4/mu-opioid, membrane potential dye fluorescence; stimulated with maximal-effect DAMGO; inhibition, % at 10 µM; hit rate 55% among 2,400;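 active means drop in membrane potential signal beyond 5 SD of the control wells in both duplicate plates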;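 further: TRPC4 counter screen for TRPC6 hits run under conditions tuned for TRPC6 not TRPC4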
TRPC6 block conf: mouse TRPC6 inhibitor confirmation; shares compounds with TRPC6 inhibitor; hit rate 43% among 3,300; HEK293-TRPC6, membrane potential dye, ACh-evoked depolarization; AID 488960; inhibition, % at 10 µM;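 active means fluorescence ratio falls more than 5 SD below the full-stimulation control mean, in both duplicate runs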;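 further: integrated fluorescence ratio of peak minus minimum over baseline after agonist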
TRPC6 act conf: mouse TRPC6 activator confirmation. shares compounds with TRPC6 inhibitor. HEK293-TRPC6 membrane potential dye fluorescence, FDSS. activation, % at 10 µM. hit rate 11% among 2,800. AID 488961;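 active means ratio signal rise beyond 5 SD above unstimulated control wells' mean, seen in both duplicate runs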
Of the large screens only hits and unclear results are named; the others gave an inactive call (follow-up assays come after a bar, where shown).

O=C(OCc1ccc(Br)cc1F)c1cc2ccccc2oc1=O	none
Cc1cc(C)c2c(N)c(C(=O)Nc3cccc(C)c3C)sc2n1	none
CCCCN(C)C(=O)CSc1nc(NCc2ccc(OC)cc2)c2ccccc2n1	TRPC6 inhibitor -9.7 | TRPC4 spec 2 68% | TRPC4 spec 4.6% | HEK293 MPD ctr 2-1 inactive | HEK293 MPD ctr-1 6.4% | TRPC6 block conf inactive | TRPC6 act conf inactive
O=C1C2CSCN2C(=O)CN1CCCN1CCN(C(c2ccccc2)c2ccccc2)CC1 (centres undefined)	TRPC6 inhibitor -5.3 | HEK293 MPD ctr-2 82% | HEK293 MPD ctr 2-2 inactive | TRPC4/MOR mod 11% | TRPC4/MOR inh 2 39% | TRPC6 block conf 45%
Cc1noc(C)c1COC(=O)C1CCN(S(=O)(=O)c2c(Cl)cccc2Cl)CC1	none
O=Cc1cccn1-c1nccc(-c2ccco2)n1	none
c1ccc(CN2CCN(Cc3nnc(-c4ccccc4)o3)CC2)cc1	TRPC6 inhibitor -5.64 | HEK293 MPD ctr-2 inactive | HEK293 MPD ctr 2-2 66.5% | TRPC4/MOR mod 11.0% | TRPC4/MOR inh 2 inactive | TRPC6 block conf 64.0%
CC(C)C(C)NC(=O)COC(=O)C1CCN(S(=O)(=O)c2ccc3c(c2)OCCO3)CC1 (centres undefined)	TRPC6 inhibitor -6.4 | HEK293 MPD ctr-2 inactive | HEK293 MPD ctr 2-2 inactive | TRPC4/MOR mod 7.0% | TRPC4/MOR inh 2 inactive | TRPC6 block conf inactive | TRPC6 act conf inactive
CC(=O)N1CCN(c2ccc(N=Cc3c(O)n(Cc4ccccc4)c(=O)[nH]c3=O)cc2)CC1	TRPC6 inhibitor -5.6 | HEK293 MPD ctr-2 188% | HEK293 MPD ctr 2-2 inactive | TRPC4/MOR mod -24% | TRPC4/MOR inh 2 inactive | TRPC6 block conf inactive | TRPC6 act conf inactive
CCCN1CCN(C(c2cc3cc4c(cc3[nH]c2=O)OCO4)c2nnnn2C(C)(C)C)CC1 (centres undefined)	none
Cc1ccc(NC(=O)CN(C)S(=O)(=O)c2cccs2)c(Br)c1	none
COc1ccccc1Nc1nc(N)nc(CN2CCC(Cc3ccccc3)CC2)n1	TRPC6 inhibitor -6.5 | HEK293 MPD ctr-2 100% | HEK293 MPD ctr 2-2 inactive | TRPC4/MOR mod inactive | TRPC4/MOR inh 2 84% | TRPC6 block conf 47%
COc1ccc(Cl)c2sc(N(CCN(C)C)C(=O)c3ccc4c(c3)OCCO4)nc12	TRPC4 potent 46, TRPC6 inhibitor -9.6 | HEK293 MPD ctr-2 -122% | HEK293 MPD ctr 2-2 90% | TRPC4/MOR mod -40% | TRPC4/MOR inh 2 90% | TRPC6 block conf 72% | TRPC6 act conf inactive
Cc1nonc1NC(=O)CSc1nnc(N)s1	none
CCN(C(=O)CSc1ncnc2sc(C)c(C)c12)C1CCS(=O)(=O)C1 (centres undefined)	none
COc1ccc(S(=O)(=O)N2CCN(c3nc4ccccc4nc3-n3nc(C)cc3C)CC2)cc1	none
CCOc1ccccc1-n1c(=O)c2ccccc2c2ccccc2c1=O	none
CN(C)CCCNc1c2c(nc3ccccc13)CCC2	none
O=C(c1cccc(C(F)(F)F)c1)N1CCN(C2CCCCC2)CC1	TRPC6 inhibitor -5.62 | HEK293 MPD ctr-2 inactive | HEK293 MPD ctr 2-2 inactive | TRPC4/MOR mod 11.0% | TRPC4/MOR inh 2 inactive | TRPC6 block conf 40.0%
COc1ccc(Cc2nc3ccc(C(=O)N4CCCCC4CCO)cc3o2)cc1 (centres undefined)	none
OCc1cn(-c2ccccc2)nc1-c1ccc(-c2nn(-c3ccccc3)cc2CO)cc1	none
COc1ccc(OC)c(Nc2cc(C(=O)NCCCN3CCOCC3)c3ccccc3n2)c1	TRPC6 inhibitor -5.5 | HEK293 MPD ctr-2 inactive | HEK293 MPD ctr 2-2 inactive | TRPC4/MOR mod inactive | TRPC4/MOR inh 2 45% | TRPC6 block conf inactive | TRPC6 act conf inactive
CCOC(=O)c1ccc(NC(=S)NCc2ccc(S(N)(=O)=O)cc2)cc1	TRPC6 inhibitor -5.3 | HEK293 MPD ctr-2 inactive | HEK293 MPD ctr 2-2 inactive | TRPC4/MOR mod inactive | TRPC4/MOR inh 2 inactive | TRPC6 block conf 48%
CCOC(=O)c1ccc(NC(=S)N(CCCN2CCCCCC2)Cc2ccco2)cc1	TRPC6 inhibitor -5.7 | HEK293 MPD ctr-2 inactive | HEK293 MPD ctr 2-2 inactive | TRPC4/MOR mod inactive | TRPC4/MOR inh 2 77% | TRPC6 block conf 56% | TRPC6 act conf inactive
CSc1ccc(Cc2ccc(Cl)cc2Cl)nn1	none
CC(C)NC(=S)NC(c1ccccc1)(c1ccccc1)c1ccccc1	none
CCn1c(C)nc2cc(C(=O)NNC(=S)NC(=O)c3ccc(OC)cc3)ccc21	none
Cc1ccc2sc(N3CCN(C(=O)C4=COCCO4)CC3)nc2c1C	TRPC6 inhibitor -5.4 | HEK293 MPD ctr-2 inactive | HEK293 MPD ctr 2-2 inactive | TRPC4/MOR mod 17% | TRPC4/MOR inh 2 inactive | TRPC6 block conf 68%
